In ChEMBL document CHEMBL2380270, “Radiosynthesis and first evaluation in mice of [(18)F]NS14490 for molecular imaging of α7 nicotinic acetylcholine receptors” (Bioorg Med Chem, 2013):

How the values were obtained:
[1] = Biodistribution in CD1 mouse urine at 200 to 300 kBq, iv measured at 30 mins by gamma counting analysis; format: ADME, organism-based; details: in vivo, 0.5 h
Outline: (§1)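 Female CD-1 mice given 200–300 kBq tracer intravenously. Animals anaesthetised for blood and urine sampling, then killed by cervical dislocation at 5, 15, 30 or 60 min (n = 3 per time; n = 7 at 60 min). Organs removed and weighed, activity gamma-counted, expressed as % injected dose per g wet weight. Blocking arm: 10 mg/kg i.p. in 0.9% saline, 10 min before tracer; two-tailed unpaired t test versus control.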

Liver [2] = experiment: Biodistribution in CD1 mouse liver at 200 to 300 kBq, iv measured at 30 mins by gamma counting analysis; format: ADME, organism-based; details: in vivo, 0.5 h
Outline: (§2)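 Female CD-1 mice received 200–300 kBq [18F]radiotracer intravenously. Blood and urine were sampled under anaesthesia, then mice were killed by cervical dislocation at 5, 15, 30 or 60 min p.i. (n = 3; control at 60 min n = 7). Organs were removed and weighed, activity was gamma-counted, and uptake was expressed as % injected dose per g wet tissue.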

[3] = Biodistribution in CD1 mouse urine at 200 to 300 kBq, iv measured at 60 mins by gamma counting analysis in presence of SSR180711; format: ADME, organism-based; details: in vivo, 1 h; outline: as §1
Liver [4] = experiment: Biodistribution in CD1 mouse liver at 200 to 300 kBq, iv measured at 15 mins by gamma counting analysis; format: ADME, organism-based; details: in vivo, 0.25 h; outline: as §2
Spleen [5] = experiment: Biodistribution in CD1 mouse spleen at 200 to 300 kBq, iv measured at 60 mins by gamma counting analysis in presence of SSR180711; format: ADME, organism-based; details: in vivo, 1 h
Outline: (§3)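 Blocking design in female CD-1 mice, n = 7 per group. The blocker was given at 10 mg kg^-1 i.p. in 0.9% saline 10 min before i.v. 200–300 kBq [18F]radiotracer. Mice were killed at 60 min p.i. and organs weighed and gamma-counted as % ID per g wet weight. Blocked groups were compared with controls by two-tailed independent Student's t test.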

Spleen [6] = experiment: Biodistribution in CD1 mouse spleen at 200 to 300 kBq, iv measured at 60 mins by gamma counting analysis; format: ADME, organism-based; details: in vivo, 1 h; outline: as §2
Pancreas = experiment: Biodistribution in CD1 mouse pancreas at 200 to 300 kBq, iv measured at 15 mins by gamma counting analysis; format: ADME, organism-based; details: in vivo, 0.25 h; outline: as §2
Zone of skin [7] = experiment: Biodistribution in CD1 mouse skin at 200 to 300 kBq, iv measured at 30 mins by gamma counting analysis; format: ADME, organism-based; details: in vivo, 0.5 h; outline: as §2
Urinary bladder [8] = experiment: Biodistribution in CD1 mouse bladder at 200 to 300 kBq, iv measured at 60 mins by gamma counting analysis; format: ADME, organism-based; details: in vivo, 1 h
Outline: (§4)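 Female CD-1 mice, 200–300 kBq radiotracer given iv, n = 3 per time point. Animals anaesthetised for blood and urine sampling, then killed by cervical dislocation at 5, 15, 30 or 60 min p.i. Organs removed, weighed and gamma-counted; uptake expressed as % injected dose per g wet tissue.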

Zone of skin [9] = experiment: Biodistribution in CD1 mouse skin at 200 to 300 kBq, iv measured at 15 mins by gamma counting analysis; format: ADME, organism-based; details: in vivo, 0.25 h; outline: as §2
Mus musculus [10] = experiment: Biodistribution in CD1 mouse large intestine at 200 to 300 kBq, iv measured at 30 mins by gamma counting analysis; format: ADME, organism-based; details: in vivo, 0.5 h; outline: as §4
Stomach [11] = experiment: Biodistribution in CD1 mouse stomach at 200 to 300 kBq, iv measured at 60 mins by gamma counting analysis; format: ADME, organism-based; details: in vivo, 1 h; outline: as §2
Blood [12] = experiment: Biodistribution in CD1 mouse blood at 200 to 300 kBq, iv measured at 60 mins by gamma counting analysis; format: ADME, organism-based; details: in vivo, 1 h; outline: as §4
Liver [13] = experiment: Biodistribution in CD1 mouse liver at 200 to 300 kBq, iv measured at 60 mins by gamma counting analysis in presence of SSR180711; format: ADME, organism-based; details: in vivo, 1 h; outline: as §3
Muscle tissue [14] = experiment: Biodistribution in CD1 mouse muscle at 200 to 300 kBq, iv measured at 5 mins by gamma counting analysis; format: ADME, organism-based; details: in vivo; outline: as §2
Liver [15] = experiment: Biodistribution in CD1 mouse liver at 200 to 300 kBq, iv measured at 60 mins by gamma counting analysis; format: ADME, organism-based; details: in vivo, 1 h; outline: as §2
Muscle tissue [16] = experiment: Biodistribution in CD1 mouse muscle at 200 to 300 kBq, iv measured at 60 mins by gamma counting analysis in presence of SSR180711; format: ADME, organism-based; details: in vivo, 1 h; outline: as §3
Brain [17] = experiment: Biodistribution in CD1 mouse brain at 200 to 300 kBq, iv measured at 30 mins by gamma counting analysis; format: ADME, organism-based; details: in vivo, 0.5 h; outline: as §4
Zone of skin [18] = experiment: Biodistribution in CD1 mouse skin at 200 to 300 kBq, iv measured at 60 mins by gamma counting analysis; format: ADME, organism-based; details: in vivo, 1 h; outline: as §2
Femur = experiment: Biodistribution in CD1 mouse femur at 200 to 300 kBq, iv measured at 60 mins by gamma counting analysis; format: ADME, organism-based; details: in vivo, 1 h; outline: as §4
Brain [19] = experiment: Biodistribution in CD1 mouse brain at 200 to 300 kBq, iv measured at 60 mins by gamma counting analysis; format: ADME, organism-based; details: in vivo, 1 h; outline: as §4
Blood [20] = experiment: Biodistribution in CD1 mouse blood at 200 to 300 kBq, iv measured at 60 mins by gamma counting analysis in presence of SSR180711; format: ADME, organism-based; details: in vivo, 1 h
Outline: (§5)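 Blocking study in female CD-1 mice, n = 7 per blocker, with a matching control group. SSR180711 or NS6740 given at 10 mg kg⁻¹ ip in 0.9% saline 10 min before iv radiotracer (200–300 kBq). Organs taken at 60 min p.i., weighed and gamma-counted; uptake as % ID per g wet weight. Compared with control by two-tailed independent Student's t test.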

Stomach [21] = experiment: Biodistribution in CD1 mouse stomach at 200 to 300 kBq, iv measured at 60 mins by gamma counting analysis in presence of SSR180711; format: ADME, organism-based; details: in vivo, 1 h; outline: as §3
Mus musculus [22] = experiment: Biodistribution in CD1 mouse small intestine at 200 to 300 kBq, iv measured at 60 mins by gamma counting analysis; format: ADME, organism-based; details: in vivo, 1 h; outline: as §2
Mus musculus [23] = experiment: Biodistribution in CD1 mouse large intestine at 200 to 300 kBq, iv measured at 60 mins by gamma counting analysis in presence of SSR180711; format: ADME, organism-based; details: in vivo, 1 h; outline: as §5
Heart = experiment: Biodistribution in CD1 mouse heart at 200 to 300 kBq, iv measured at 5 mins by gamma counting analysis; format: ADME, organism-based; details: in vivo; outline: as §4
Brain [24] = experiment: Biodistribution in CD1 mouse brain at 200 to 300 kBq, iv measured at 60 mins by gamma counting analysis in presence of SSR180711; format: ADME, organism-based; details: in vivo, 1 h; outline: as §5
Blood [25] = experiment: Biodistribution in CD1 mouse blood at 200 to 300 kBq, iv measured at 15 mins by gamma counting analysis; format: ADME, organism-based; details: in vivo, 0.25 h; outline: as §4
Brain [26] = experiment: Biodistribution in CD1 mouse brain at 200 to 300 kBq, iv measured at 15 mins by gamma counting analysis; format: ADME, organism-based; details: in vivo, 0.25 h; outline: as §4
Mus musculus [27] = experiment: Biodistribution in CD1 mouse adrenal at 200 to 300 kBq, iv measured at 15 mins by gamma counting analysis; format: ADME, organism-based, Adrenal gland; details: in vivo, 0.25 h; outline: as §4
Urinary bladder [28] = experiment: Biodistribution in CD1 mouse bladder at 200 to 300 kBq, iv measured at 5 mins by gamma counting analysis; format: ADME, organism-based; details: in vivo; outline: as §4
Kidney = experiment: Biodistribution in CD1 mouse kidney at 200 to 300 kBq, iv measured at 5 mins by gamma counting analysis; format: ADME, organism-based; details: in vivo; outline: as §4

O=C(Oc1ccc(Br)cc1)N1CCN2CCC1CC2 [SSR180711] gave a Drug uptake [1] of 123 % ID/g, a Drug uptake (Liver [2]) of 8.51 % ID/g and a Drug uptake [3] of 270 % ID/g. The Drug uptake (Liver [4]) was 9.39 % ID/g, the Drug uptake (Spleen [5]) was 7.53 % ID/g and the Drug uptake (Spleen [6]) was 7.46 % ID/g. It also gave a Drug uptake (Pancreas) of 5.48 % ID/g, a Drug uptake (Zone of skin [7]) of 1.23 % ID/g and a Drug uptake (Urinary bladder [8]) of 1.88 % ID/g. The Drug uptake (Zone of skin [9]) was 1.4 % ID/g, the Drug uptake (Mus musculus [10]) was 2.7 % ID/g and the Drug uptake (Stomach [11]) was 8.13 % ID/g. The Drug uptake (Blood [12]) was 0.78 % ID/g, the Drug uptake (Liver [13]) was 6.45 % ID/g and the Drug uptake (Muscle tissue [14]) was 1.59 % ID/g. The Drug uptake (Liver [15]) was 7.79 % ID/g, the Drug uptake (Muscle tissue [16]) was 1.02 % ID/g and the Drug uptake (Brain [17]) was 0.18 % ID/g. For the same compound, the Drug uptake (Zone of skin [18]) was 1.94 % ID/g, the Drug uptake (Femur) was 2.09 % ID/g and the Drug uptake (Brain [19]) was 0.18 % ID/g. For the same compound, the Drug uptake (Blood [20]) was 0.78 % ID/g, the Drug uptake (Stomach [21]) was 7.76 % ID/g and the Drug uptake (Mus musculus [22]) was 16.1 % ID/g. It also gave a Drug uptake (Mus musculus [23]) of 5.46 % ID/g, a Drug uptake (Heart) of 3.35 % ID/g and a Drug uptake (Brain [24]) of 0.15 % ID/g. For the same compound, the Drug uptake (Blood [25]) was 1.25 % ID/g, the Drug uptake (Brain [26]) was 0.24 % ID/g and the Drug uptake (Mus musculus [27]) was 5.65 % ID/g. For the same compound, the Drug uptake (Urinary bladder [28]) was 1.27 % ID/g and the Drug uptake (Kidney) was 10.6 % ID/g.
